Results as given in ChEMBL document CHEMBL1150609, “New furanoid diterpenes from Caesalpinia pulcherrima” (2002).

Tests used:
Assay type in all cases: functional
Staphylococcus aureus [1] = assay: Antimicrobial activity against Staphylococcus aureus UPCC 1143 assessed as clearing zone at 30 ug after 24 hrs; settings: read-out: IZ
Summary of the method: (§1)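 Agar-well diffusion. 24 h cultures were suspended in 0.1% peptone water at about 6 × 10^8 cells/mL, and 0.1 mL was seeded into a nutrient agar overlay. Three 10 mm wells were cut per plate, each loaded with sample in 95% EtOH (70 µg test sample; 30 µg standard). Plates were incubated at 30 ± 1 °C for 24 h, and the clear inhibition zone was measured in mm.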

Escherichia coli [2] = assay: Antimicrobial activity against Escherichia coli UPCC 1195 assessed as clearing zone at 30 ug after 24 hrs; settings: read-out: IZ; summary of the method: as §1
Pseudomonas aeruginosa [3] = assay: Antimicrobial activity against Pseudomonas aeruginosa UPCC 1244 assessed as clearing zone at 30 ug after 24 hrs; settings: read-out: IZ; summary of the method: as §1
Bacillus subtilis [4] = assay: Antimicrobial activity against Bacillus subtilis UPCC 1149 assessed as clearing zone at 30 ug after 24 hrs; settings: read-out: IZ; summary of the method: as §1
Candida albicans [5] = assay: Antimicrobial activity against Candida albicans UPCC 2168 assessed as clearing zone at 30 ug after 48 hrs; settings: read-out: IZ
Summary of the method: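 C. albicans was grown as a 24 h culture, suspended at about 6 × 10^8 cells/mL in 0.1% peptone water, and 0.1 mL was seeded into a glucose yeast peptone agar overlay. Three 10 mm wells per plate received sample in 95% EtOH (70 µg test sample; 30 µg standard). Plates were incubated at 30 ± 1 °C for 48 h, and the clear growth-inhibition zone was measured in mm.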

[6] = tested on: Trichophyton mentagrophytes; assay: Antimicrobial activity against Trichophyton mentagrophytes UPCC 4193 assessed as clearing zone at 30 ug after 72 hrs; settings: read-out: IZ
Summary of the method: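 T. mentagrophytes was grown as a 5-day culture and suspended in 0.1% peptone water at about 6 × 10^8 cells/mL. A 0.1 mL aliquot was seeded into a potato dextrose agar overlay with three 10 mm wells, each dosed in 95% EtOH (70 µg test sample; 30 µg standard). Plates were incubated at 30 ± 1 °C for 72 h, and the clear inhibition zone was read in mm.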

Staphylococcus aureus [7] = assay: Antimicrobial activity against Staphylococcus aureus UPCC 1143 assessed as antimicrobial index at 30 ug after 24 hrs
Escherichia coli [8] = assay: Antimicrobial activity against Escherichia coli UPCC 1195 assessed as antimicrobial index at 30 ug after 24 hrs
Pseudomonas aeruginosa [9] = assay: Antimicrobial activity against Pseudomonas aeruginosa UPCC 1244 assessed as antimicrobial index at 30 ug after 24 hrs
Bacillus subtilis [10] = assay: Antimicrobial activity against Bacillus subtilis UPCC 1149 assessed as antimicrobial index at 30 ug after 24 hrs
Candida albicans [11] = assay: Antimicrobial activity against Candida albicans UPCC 2168 assessed as antimicrobial index at 30 ug after 48 hrs
Aspergillus niger [12] = assay: Antimicrobial activity against Aspergillus niger UPCC 3701 assessed as antimicrobial index at 30 ug after 48 hrs
[13] = tested on: Trichophyton mentagrophytes; assay: Antimicrobial activity against Trichophyton mentagrophytes UPCC 4193 assessed as antimicrobial index at 30 ug after 72 hrs
Aspergillus niger [14] = assay: Antimicrobial activity against Aspergillus niger UPCC 3701 assessed as clearing zone at 30 ug after 48 hrs; settings: read-out: IZ

Structure (SMILES) | zone of inhibition at 30 µg/disc (Staphylococcus aureus [1]) | zone of inhibition at 30 µg/disc (Escherichia coli [2]) | zone of inhibition at 30 µg/disc (Pseudomonas aeruginosa [3]) | zone of inhibition at 30 µg/disc (Bacillus subtilis [4]) | zone of inhibition at 30 µg/disc (Candida albicans [5]) | zone of inhibition at 30 µg/disc [6] | Activity (Staphylococcus aureus [7]) | Activity (Escherichia coli [8]) | Activity (Pseudomonas aeruginosa [9]) | Activity (Bacillus subtilis [10]) | Activity (Candida albicans [11]) | Activity (Aspergillus niger [12]) | Activity [13] | zone of inhibition at 30 µg/disc (Aspergillus niger [14])
COc1cccc(OC)c1C(=O)OCc1ccccc1 | 12 mm | 12 mm | 13 mm | 13 mm | 14 mm | 14 mm | 0.2 | 0.2 | 0.3 | 0.3 | 0.4 | 0 | 0.4 | –
O=C(N[C@H](CO)[C@H](O)c1ccc([N+](=O)[O-])cc1)C(Cl)Cl [CHLORAMPHENICOL] | 28 mm | 24 mm | 12 mm | 35 mm | – | – | 1.8 | 1.4 | 0.2 | 2.5 | – | – | – | –
Clc1ccccc1C(c1ccccc1)(c1ccccc1)n1ccnc1 [CLOTRIMAZOLE] | – | – | – | – | 20 mm | 21 mm | – | – | – | – | 1 | – | 1.1 | –
C[C@@H]1C[C@@H]([C@H](O)CC2CC(=O)NC(=O)C2)C(=O)[C@@H](C)C1 [CYCLOHEXIMIDE] | – | – | – | – | – | – | – | – | – | – | – | 0.3 | – | 13 mm
C=C1c2ccoc2C[C@H]2[C@H]1C[C@@H](OC(=O)c1ccccc1)[C@@]1(O)C(C)(C)CCC[C@]21C [ISOVOUACAPENOL A] | 16 mm | 12 mm | 12 mm | 15 mm | 14 mm | 12 mm | 0.6 | 0.2 | 0.2 | 0.5 | 0.4 | 0 | 0.2 | –
CC1(C)CCC[C@]2(C)[C@H]3Cc4occc4[C@@](C)(O)[C@@H]3C[C@@H](OC(=O)c3ccccc3)[C@@]12O [ISOVOUACAPENOL B] | 14 mm | 12 mm | 14 mm | 14 mm | 14 mm | 13 mm | 0.4 | 0.2 | 0.4 | 0.4 | 0.4 | 0.2 | 0.3 | 12 mm
C[C@H]1c2ccoc2C[C@H]2[C@H]1[C@@H](O)[C@@H](OC(=O)c1ccccc1)[C@@]1(O)C(C)(C)CCC[C@]21C [ISOVOUACAPENOL C] | 16 mm | 12 mm | 12 mm | 15 mm | 13 mm | 13 mm | 0.6 | 0.2 | 0.2 | 0.5 | 0.3 | 0 | 0.3 | –
Cc1c2c(cc3occc13)[C@@]1(C)CCCC(C)(C)[C@]1(O)[C@H](OC(=O)c1ccccc1)C2 [ISOVOUACAPENOL D] | 12 mm | 12 mm | 12 mm | 12 mm | 12 mm | 12 mm | 0.2 | 0.2 | 0.2 | 0.2 | 0.2 | 0 | 0.2 | –
